Source: PubChem
KCC2 mod: modulators of human KCC2 chloride dependent transport | Q9H2X9 | KCC2 cells, thallium flux FluoZin-2 fluorescence | B-score of Tl+ flux slope (higher = more flux/activation; lower = inhibition) at 10 µM | 190,000 compounds, 2.2% hits | AID 1456;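 active = thallium flux slope and its plate-corrected score both differing from the plate sample mean at a set confidence after two filtering rounds, in either direction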;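 also: slope of fluorescence scaled to starting intensity during 10 to 20 s after thallium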
Redox H2O2 prof: compounds producing H2O2 with reducing agent – biochemical, NIH compound library profiling, artefact control for MLSCN library redox annotation, primary screen. DTT-dependent redox cycling H2O2, phenol red/HRP absorbance; 100% = 100 µM peroxide control, 0% = buffer. activation, % at 10 µM. 200,000 compounds, 0.03% hits;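 active = activation of at least 50% relative to the plate's high and low controls in the primary single-dose screen; inactive = activation below 50%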;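 also: compound incubated with DTT at 0.8 mM final as the reducing agent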
MT stabilizer: microtubule stabilization, imaging screen | HeLa tubulin immunostaining HCS, 24 h; share of cells brighter than vehicle mean+2SD | % tubulin-high responders, % at 10 µM | 200,000 compounds, 0.83% hits | AID 2205;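 active = plate Z-score above 3 for both tubulin-high and condensed-nucleus cell shares, with cell loss under 80%, at 10 µM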;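 also: anti alpha tubulin signal scored within the nucleus-defined area of each cell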
ROMK mod: modulators of human ROMK potassium channel. B-score at 10 µM. 130,000 compounds, 2% hits. Tet-inducible ROMK, thallium flux fluorescence; actives lie on both sides. P48048;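 active = signal ratio slope over the read window, or its plate-corrected B-score, at least 3 SD from the plate mean, either direction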;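 also: B-score of the F/F0 ratio slope over 7 to 12 s after thallium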
Target sequence (P48048 whole entry, looked up): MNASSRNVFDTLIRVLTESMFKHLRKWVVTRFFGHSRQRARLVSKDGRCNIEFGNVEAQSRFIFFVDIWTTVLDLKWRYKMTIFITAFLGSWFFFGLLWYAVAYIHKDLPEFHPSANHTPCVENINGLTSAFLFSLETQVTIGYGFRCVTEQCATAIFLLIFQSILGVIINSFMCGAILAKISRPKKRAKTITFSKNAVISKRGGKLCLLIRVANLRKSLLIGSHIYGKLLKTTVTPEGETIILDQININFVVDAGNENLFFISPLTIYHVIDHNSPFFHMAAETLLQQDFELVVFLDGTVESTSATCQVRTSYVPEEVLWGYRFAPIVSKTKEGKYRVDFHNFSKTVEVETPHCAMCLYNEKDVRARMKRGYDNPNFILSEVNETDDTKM
b-catenin transl: beta-catenin nuclear translocation modulation; AID 1665; HeLa beta-catenin nuclear translocation, immunofluorescence imaging; nuclear translocation activity, % at 5 µM; 190,000 compounds, 0.3% hits;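 active = nuclear translocation activity above 50% at 5 µM, with a well cell count of 50 or more; inconclusive = wells under 50 cells across six images, flagged as toxic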;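 also: per-cell ratio of nuclear to cytoplasmic median beta-catenin stain intensity; plate controls were DMSO negative control for no effect and GSK-3 inhibitor IX positive control for full effect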
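Test system: HeLa cells, endogenous beta-catenin; Compound: single 5 µM dose plus 0.02–20 µM confirmation series; Times: compound exposure 24 h at 37°C; Signal: fluorescence imaging of beta-catenin antibody stain plus DAPI; Read-out: % activation, nuclear-to-cytoplasmic median beta-catenin signal ratio per cell.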
KCC2 secondary: KCC2 (human) modulation, secondary assay; shares compounds with KCC2 mod; HEK293-KCC2, thallium flux, FluoZin2 fluorescence; hits give high values; normalised thallium flux (F/F0 slope) at 10 µM; 3,700 compounds, 15% hits; AID 1713;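 active = thallium flux slope above the same plate's solvent-only control mean plus 3 SD; inconclusive = the two replicate wells disagree; inactive = no significant difference from solvent-only control wells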
KCC2 bumet counter: thallium flux persisting under bumetanide in KCC2 cells, counter-screen secondary assay | 3,700 compounds, 49% hits | normalized thallium flux at 10 µM | shares compounds with KCC2 mod | HEK293-KCC2 + bumetanide/ouabain, thallium flux FluoZin2; hits give high values;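 active = thallium entry rate above the same plate's blocked-transporter control wells by more than 3 SD; inconclusive = the two repeat wells disagree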;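 also: raw slope of fluorescence over initial fluorescence between 10 and 20 s after thallium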
KCC2 sec2: confirmation of human KCC2 transport modulators | shares compounds with KCC2 mod | HEK293-KCC2, thallium flux FluoZin2 fluorescence; actives lie on both sides; F/F0 rise rate, 10–20 s post-thallium | normalized thallium flux at 10 µM | 3,700 compounds, 23% hits | AID 1715;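 active = thallium flux slope more than 3 SD above or below the plate's solvent-only control mean, mostly below; inconclusive = the two repeat wells disagreed; inactive = no significant shift from solvent-only controls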;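 also: raw slope with 0.1% DMSO as baseline and bumetanide as block control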
HEK counter1: parental HEK flux effect, counter-screen; shares compounds with KCC2 mod; HEK293 parental cells, thallium flux FluoZin2, ouabain; baseline-ratio fluorescence slope, 10–20 s after thallium; thallium flux rate (normalised fluorescence) at 10 µM; 3,700 compounds, 46% hits; AID 1716;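 active = thallium flux rate significantly above the same plate's solvent-only control wells, beyond their mean plus 3 SD; inconclusive = the two replicate wells gave conflicting results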
KCC2 ouabain: modulates human KCC2 on retest with ouabain | shares compounds with KCC2 mod | HEK293-KCC2, thallium flux FluoZin2 fluorescence; bidirectional: low = inhibitor, high = activator | raw Tl+ flux slope (below DMSO = inhibition, above = activation) at 10 µM | 3,700 compounds, 48% hits | AID 1717;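 active = thallium flux slope beyond 3 SD from same-plate DMSO control mean in most replicates, usually higher, sometimes lower; inconclusive = repeat tests gave conflicting results; inactive = no significant difference from controls in most replicates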;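 also: slope of initial-normalized fluorescence between seconds 10 and 20 after thallium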
HEK293 Tl flux2: acts in parental HEK cells, second KCC2 counter-screen | shares compounds with KCC2 mod | HEK293 parental, thallium flux FluoZin-2 fluorescence slope | thallium flux slope at 10 µM | 3,700 compounds, 33% hits | AID 1718;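 active = thallium flux slope above the same plate's solvent-control mean plus 3 SD in both duplicate wells; inconclusive = duplicate wells that disagreed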;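 also: run without ouabain in cells lacking the KCC2 cotransporter; slope of fluorescence scaled to its starting value between 10 and 20 s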
Active calls of the source: *; i = inactive; ? = inconclusive; . = no result shown. In the library only some 3.7% were active in any assay of this set; here they are far more common.

SMILES | KCC2 mod | Redox H2O2 prof | MT stabilizer | ROMK mod | b-catenin transl | KCC2 secondary | KCC2 bumet counter | KCC2 sec2 | HEK counter1 | KCC2 ouabain | HEK293 Tl flux2
Cc1cc(/C=C2\SC(=S)NC2=O)c(C)n1C1CC1 | 5.6* | 0 | 2 | -0.77 | 4 | 0.0086 | 0.029* | 0.025* | 0.015* | 0.025* | 0.011*
COc1ccc(S(=O)(=O)NC(CC(=O)NCCc2ccccc2)c2ccco2)cc1 (stereo not drawn) | . | 0 | 2 | 0.3 | -1 | 0.0071 | 0.0061 | 0.034 | 0.0082 | ? | 0.01
Cc1ccc(OCC(=O)NNC(=O)CSc2ncnc3sc(C)c(C)c23)cc1 | 13* | 0 | 3 | . | 1 | 0.012 | 0.016* | 0.035 | 0.02* | 0.029* | 0.013*
CCC(NC(=O)c1ccc(C#CC2(O)CCCCC2)cc1)C(=O)O (stereo not drawn) | -0.056 | -1 | 1 | 0.64 | 0 | . | . | . | . | . | .
COc1ccc(NC(=O)CSc2nnc(Cc3ccccc3)o2)c(OC)c1 | -3.9* | 1 | 2 | 0.64 | -1 | 0.0071 | 0.0052 | 0.029 | ? | 0.014* | 0.0098
O=C(NNC(=S)Nc1ccccc1C(F)(F)F)c1ccc(Br)o1 | 0.09 | 1 | 3 | 0.71 | 4 | . | . | . | . | . | .
C/C(=N\NC(=S)NC1CCCCC1)c1c(F)cccc1F | 22* | 0 | 3 | . | -6 | 0.014* | 0.066* | 0.028 | 0.021* | 0.046* | 0.011*
S=C(NCC1CCCO1)NC1CCCC1 (stereo not drawn) | 1.3 | 0 | 5 | 1.1 | -5 | . | . | . | . | . | .
CC(C)Cn1c(-c2csc3c2CCCC3)n[nH]c1=S | 4.8* | 1 | 2 | . | . | 0.011 | 0.033* | 0.031 | 0.011* | 0.029* | 0.01
Cc1ccc(-c2n[nH]c(=S)n2/N=C/c2ccc(C)o2)cc1 | 3.7* | 0 | 2 | . | 1 | ? | 0.018* | 0.032 | 0.014* | 0.026* | 0.012
Fc1ccc(-c2nc3ccccc3[nH]2)cc1 | 0.69 | 0 | 1 | 1.4 | 1 | . | . | . | . | . | .
COCCn1c(-c2cccc([N+](=O)[O-])c2)nc2c1c(=O)[nH]c(=O)n2Cc1ccccc1 | -1.9 | 0 | 1 | . | 2 | . | . | . | . | . | .
O=c1c(Cl)c(N2CCOCC2)cnn1-c1nc2ccccc2[nH]1 | 0.14 | -1 | 2 | -0.099 | -1 | . | . | . | . | . | .
Cc1c(O)c2c(=O)n(-c3ccccc3)c(-c3ccccc3)cc2oc1=O | 0.39 | 0 | 3 | 0.64 | -2 | . | . | . | . | . | .
COc1ccc(CCNC(=O)C2CCCN(S(=O)(=O)c3cccc4nonc34)C2)cc1OC (stereo not drawn) | . | 0 | 1 | 1.4 | -1 | 0.0058 | 0.0053 | 0.032 | 0.0084 | 0.019 | 0.011
Cc1ccc(CCNC(=O)Cn2cccc2)cc1 | . | 1 | 3 | -0.63 | -1 | 0.012 | 0.0064 | 0.031 | 0.0078 | 0.023 | 0.01
O=C(Nc1cccnc1)Nc1ccc2c(c1)OCO2 | . | 0 | 2 | -0.026 | 3 | 0.0094 | 0.0061 | 0.029 | 0.0076 | 0.021 | 0.0093
CCOc1cc(/C=N/NC(=O)CN(CCc2ccccc2)S(=O)(=O)c2ccc(NC(C)=O)cc2)ccc1O | -6.4* | -1 | 3 | . | -3 | 0.0073 | 0.0051 | 0.036 | 0.0042 | ? | 0.01
O=C(NCCc1csc(-c2ccccc2)n1)c1cccs1 | . | -1 | 3 | . | -1 | 0.0062 | 0.0041 | 0.023* | 0.0065 | 0.014* | 0.0094
